The results in this text go back to ChEMBL document CHEMBL1126018, “Syntheses and 5-HT2 antagonist activity of bicyclic 1,2,4-triazol-3(2H)-one and 1,3,5-triazine-2,4(3H)-dione derivatives” (J Med Chem, 1992).

The term inhibition denotes how much of the control response was suppressed. A high value points to a response far below the control. Broadly, the pA2 is the negative logarithm of the molar antagonist concentration that doubles the agonist concentration needed for the same response. Read a low pA2 as lower antagonist potency.

For assay [1], the target named is T1, Adrenergic receptor alpha-1 (Rattus norvegicus) (UniProt P15823+P23944+P43140). Briefly: In vivo inhibitory activity in rats against elevation of blood pressure caused by phenylephrine (30 ug/kg, iv) through Alpha-1 adrenergic receptor, after 1 hr oral administration at dose of 10 mg/kg. Further details: dose 10 mg/kg. It counts as functional, organism-based. Summed up:
(§1)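 Male SD rats under urethane (1 g/kg ip) and alpha-chloralose (80 mg/kg ip). Blood pressure recorded via carotid catheter and transducer, iv dosing via venous catheter. After oral drug or vehicle, phenylephrine 30 μg/kg iv. The pressor rise was expressed as % inhibition, mean ± SEM.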

For assay [2], the target named is T2, Adrenergic receptor alpha-1 (Rattus norvegicus, UniProt P15823+P23944+P43140).
T2 sequence (P15823 whole entry): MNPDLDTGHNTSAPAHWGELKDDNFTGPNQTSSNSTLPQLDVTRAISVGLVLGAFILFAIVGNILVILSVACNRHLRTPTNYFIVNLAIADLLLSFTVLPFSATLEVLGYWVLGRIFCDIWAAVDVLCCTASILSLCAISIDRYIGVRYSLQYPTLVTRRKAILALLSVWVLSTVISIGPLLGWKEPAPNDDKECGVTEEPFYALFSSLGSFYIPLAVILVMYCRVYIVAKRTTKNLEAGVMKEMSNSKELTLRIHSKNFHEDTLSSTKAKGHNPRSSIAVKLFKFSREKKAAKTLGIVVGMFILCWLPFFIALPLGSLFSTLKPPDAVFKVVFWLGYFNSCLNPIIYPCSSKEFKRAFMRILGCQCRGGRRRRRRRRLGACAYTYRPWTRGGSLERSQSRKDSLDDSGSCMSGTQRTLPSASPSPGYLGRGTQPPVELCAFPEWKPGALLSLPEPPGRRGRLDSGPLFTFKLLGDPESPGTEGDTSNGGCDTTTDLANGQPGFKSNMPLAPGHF
T2 sequence (P23944 whole entry): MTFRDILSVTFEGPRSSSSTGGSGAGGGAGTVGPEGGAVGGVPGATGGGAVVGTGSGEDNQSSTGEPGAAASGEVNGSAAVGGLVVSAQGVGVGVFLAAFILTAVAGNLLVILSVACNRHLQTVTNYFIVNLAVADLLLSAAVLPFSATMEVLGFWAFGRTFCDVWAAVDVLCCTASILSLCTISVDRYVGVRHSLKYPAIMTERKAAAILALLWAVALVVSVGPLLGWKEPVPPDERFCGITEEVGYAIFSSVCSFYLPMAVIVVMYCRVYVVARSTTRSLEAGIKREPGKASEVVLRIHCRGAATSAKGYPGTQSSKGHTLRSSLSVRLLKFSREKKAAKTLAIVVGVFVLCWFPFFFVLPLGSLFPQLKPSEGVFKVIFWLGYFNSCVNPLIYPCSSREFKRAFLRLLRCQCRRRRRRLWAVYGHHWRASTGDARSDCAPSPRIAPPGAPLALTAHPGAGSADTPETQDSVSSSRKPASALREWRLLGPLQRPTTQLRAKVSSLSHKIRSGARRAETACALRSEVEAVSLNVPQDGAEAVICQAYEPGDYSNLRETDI
T2 sequence (P43140 whole entry): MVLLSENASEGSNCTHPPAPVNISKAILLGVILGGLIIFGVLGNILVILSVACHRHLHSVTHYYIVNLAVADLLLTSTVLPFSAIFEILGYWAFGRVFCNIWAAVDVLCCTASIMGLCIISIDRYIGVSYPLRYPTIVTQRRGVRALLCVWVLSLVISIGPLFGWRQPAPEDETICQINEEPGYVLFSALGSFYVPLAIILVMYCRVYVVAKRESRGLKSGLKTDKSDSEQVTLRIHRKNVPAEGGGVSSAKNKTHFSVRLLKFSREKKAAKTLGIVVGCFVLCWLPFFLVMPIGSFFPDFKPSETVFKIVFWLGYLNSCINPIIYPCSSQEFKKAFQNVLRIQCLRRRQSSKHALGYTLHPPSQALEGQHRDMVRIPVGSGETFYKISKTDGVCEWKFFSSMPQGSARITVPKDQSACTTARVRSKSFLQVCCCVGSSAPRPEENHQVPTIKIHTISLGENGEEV
Briefly: In vitro antagonistic activity tested against the contraction induced by phenylephrine through Alpha-1 adrenergic receptor in rat thoracic aortic strips. It counts as functional. The method, boiled down: (§2)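 Rat thoracic aortic strips, isometric tension; equilibrated 120 min, primed with 60 mM KCl. Cumulative phenylephrine (0.01-10 μM) curve, wash, 1 h later second cumulative curve with test drug present. pA2 from the concentration-response curves where blockade is competitive (otherwise noncompetitive); single determination.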

Assay [3] has as its target T3, Serotonin 2 (5-HT2) receptor (Rattus norvegicus) (UniProt P30994+P08909+P14842). Kind of assay: In vivo inhibitory activity of 10 mg/kg compound in rats against elevation of BP caused by 5-HT (300 ug/kg, iv) through 5-hydroxytryptamine 2 receptor 1 hr after oral administration. The class given is functional, organism-based. Also on record: dose 10 mg/kg. Summed up: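 Male SD rats anesthetized with urethane (1 g/kg ip) plus alpha-chloralose (80 mg/kg ip). Carotid arterial catheter to a pressure transducer, venous catheter for injection. After oral drug or vehicle, 5-HT 300 μg/kg iv. The pressor phase following the brief hypotensive phase was measured and expressed as % inhibition, mean ± SEM.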

Assay [4] concerns the target Serotonin 2 (5-HT2) receptor (Rattus norvegicus, UniProt P30994+P08909+P14842). Kind of assay: In vitro antagonistic activity tested against the contraction induced by 5-HT through 5-hydroxytryptamine 2 receptor in rat thoracic aortic strips. The class given is functional.
Assay [5] has as its target T1, Adrenergic receptor alpha-1 (Rattus norvegicus). Kind of assay: In vitro antagonistic activity against the contraction induced by phenylephrine through Alpha-1 adrenergic receptor in rat thoracic aortic strips; NC = non-competitive inhibition. The class given is functional. Summed up:
as §2

For assay [6], the target named is T2, Adrenergic receptor alpha-1. Briefly: In vitro antagonistic activity against the contraction induced by phenylephrine through alpha-1 receptor in rat thoracic aortic strips. The class given is functional. The method, boiled down:
as §2

Assay [7] concerns the target T1, Adrenergic receptor alpha-1 (Rattus norvegicus). Kind of assay: In vivo inhibitory activity in rats against elevation of blood pressure caused by phenylephrine (30 ug/kg, iv) through alpha-1 receptor after 1 hr of oral administration at the dose of 10 mg/kg. It counts as functional, organism-based. Also on record: dose 10 mg/kg. Summed up: as §1
The target in assay [8] is T3, Serotonin 2 (5-HT2) receptor (Rattus norvegicus). Briefly: In vitro antagonistic activity against the contraction induced by 5-HT through 5-hydroxytryptamine 2 receptor in rat thoracic aortic strips; NC=non competitive antagonism. It counts as functional. The note with it: filed as antagonist. The method, boiled down: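 Rat thoracic aortic strips, isometric tension; equilibrated 120 min, primed with 60 mM KCl. Cumulative 5-HT (0.1-100 μM) curve, wash, 1 h later second cumulative 5-HT curve with test drug present. pA2 from the concentration-response curves where blockade is competitive (otherwise noncompetitive); single determination.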

T3 sequence (P08909 whole entry, looked up): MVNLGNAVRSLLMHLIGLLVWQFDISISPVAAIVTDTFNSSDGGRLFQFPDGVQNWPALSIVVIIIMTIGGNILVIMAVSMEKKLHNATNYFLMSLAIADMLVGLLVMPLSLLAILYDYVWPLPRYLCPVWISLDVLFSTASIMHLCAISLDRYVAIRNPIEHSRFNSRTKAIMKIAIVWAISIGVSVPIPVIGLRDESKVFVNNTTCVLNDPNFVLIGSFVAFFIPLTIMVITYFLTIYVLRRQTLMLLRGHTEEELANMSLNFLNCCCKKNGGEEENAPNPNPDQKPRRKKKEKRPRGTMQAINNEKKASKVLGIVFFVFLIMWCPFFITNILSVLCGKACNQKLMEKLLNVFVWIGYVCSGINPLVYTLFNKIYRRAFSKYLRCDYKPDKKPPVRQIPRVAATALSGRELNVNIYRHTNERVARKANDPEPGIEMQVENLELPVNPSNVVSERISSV
T3 sequence (P14842 whole entry, looked up): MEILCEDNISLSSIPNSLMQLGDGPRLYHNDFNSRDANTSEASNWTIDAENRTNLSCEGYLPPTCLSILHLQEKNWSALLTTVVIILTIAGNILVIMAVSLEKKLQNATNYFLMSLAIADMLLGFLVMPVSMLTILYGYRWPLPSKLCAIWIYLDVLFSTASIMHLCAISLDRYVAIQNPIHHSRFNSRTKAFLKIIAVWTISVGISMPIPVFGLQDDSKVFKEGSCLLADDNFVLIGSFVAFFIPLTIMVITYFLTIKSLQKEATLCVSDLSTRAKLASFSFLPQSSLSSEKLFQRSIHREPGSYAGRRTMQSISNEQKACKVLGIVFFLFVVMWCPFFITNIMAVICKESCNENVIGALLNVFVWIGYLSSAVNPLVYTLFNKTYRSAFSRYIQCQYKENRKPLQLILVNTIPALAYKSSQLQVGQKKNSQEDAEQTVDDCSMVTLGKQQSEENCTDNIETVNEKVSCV
T3 sequence (P30994 whole entry, looked up): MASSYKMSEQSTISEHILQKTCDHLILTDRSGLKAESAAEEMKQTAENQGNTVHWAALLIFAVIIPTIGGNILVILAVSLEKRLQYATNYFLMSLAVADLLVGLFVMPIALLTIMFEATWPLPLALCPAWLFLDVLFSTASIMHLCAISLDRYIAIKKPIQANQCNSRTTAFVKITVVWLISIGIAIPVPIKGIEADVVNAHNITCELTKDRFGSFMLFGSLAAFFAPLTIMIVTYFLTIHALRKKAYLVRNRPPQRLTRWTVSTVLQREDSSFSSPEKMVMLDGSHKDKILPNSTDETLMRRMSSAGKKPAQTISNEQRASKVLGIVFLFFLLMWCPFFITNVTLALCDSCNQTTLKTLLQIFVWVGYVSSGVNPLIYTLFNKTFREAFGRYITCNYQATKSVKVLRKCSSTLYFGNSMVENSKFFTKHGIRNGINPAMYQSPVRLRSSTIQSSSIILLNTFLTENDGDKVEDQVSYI

For `O=c1n(CCN2CCC(=C(c3ccc(F)cc3)c3ccc(F)cc3)CC2)nc2n1CCCO2`, the inhibition in assay [1] amounted to 16%; in assay [3], 89%. Further, in assay [2], the pA2 was 7.8.

With `O=C(c1ccc(F)cc1)C1CCN(CCCn2c(=O)nc3n(c2=O)CCCC3)CC1`, the results for the pA2 in assay [4] and in assay [2] were 6.5 and 7.3, respectively. The results for the inhibition in assay [1] and in assay [3] were 53% and 78%, respectively.

As to `O=C(c1ccc(F)cc1)C1CCN(CCCn2nc3n(c2=O)CCCC3)CC1`, the pA2 in assay [4] amounted to 7.7; in assay [2], 7.8.

Regarding `O=C(c1ccc(F)cc1)C1CCN(CCn2c(=O)nc3sccn3c2=O)CC1`, the figures for the pA2 in assay [4] and in assay [5] were 7.9 and “Non-competitive inhibition”, respectively. The inhibition in assay [1] was 50%; in assay [3] it was 79%.

For `O=c1nc2sccn2c(=O)n1CCN1CCC(=C(c2ccc(F)cc2)c2ccc(F)cc2)CC1`, the pA2 was 7.1 in assay [4] and less than 6 in assay [2]. Also, the inhibition in assay [1] came to 20%; in assay [3], 93%.

For the compound `O=c1nc2n(c(=O)n1CCN1CCC(=C(c3ccc(F)cc3)c3ccc(F)cc3)CC1)CCCC2`, the pA2 in assay [4] is reported as 8.3; in assay [6], 6.8. For the same compound, the inhibition worked out at 93% in assay [3] and 12% in assay [7].

As for `O=C(c1ccc(F)cc1)C1CCN(CCn2nc3n(c2=O)CCC3)CC1`, the figures for the pA2 in assay [4] and in assay [2] were 6.8 and 6.4, respectively. For the same compound, the values for the inhibition in assay [1] and in assay [3] were 36% and 65%, respectively.

Regarding `O=c1n(CCN2CCC(=C(c3ccc(F)cc3)c3ccc(F)cc3)CC2)nc2n1CCSC2`, the pA2 in assay [4] is recorded as 7.8; in assay [2], 7.5. Besides, the inhibition is 4% in assay [1] and 67% in assay [3].

With `O=C(c1ccc(F)cc1)C1(O)CCN(CCn2nc3n(c2=O)CCCC3)CC1`, the pA2 is reported as 6.8 in assay [4] and 7 in assay [2]. Also, the inhibition in assay [1] came out at 15%; in assay [3], 85%.

For `O=c1nc2n(c(=O)n1CCN1CCC(=C(c3ccc(F)cc3)c3ccc(F)cc3)CC1)CCC2`, the figures for the pA2 in assay [4] and in assay [6] were 8.3 and 6.8, respectively. Moreover, the values for the inhibition in assay [1] and in assay [3] were 8% and 83%, respectively.

Regarding `O=c1n(CCN2CCC(=C(c3ccc(F)cc3)c3ccc(F)cc3)CC2)nc2n1CCC2`, the pA2 in assay [4] is recorded as 7.1; in assay [6] it was 6.9. The inhibition in assay [3] is 74%; in assay [7], 6%.

With `O=C(c1ccc(F)cc1)C1CCN(CCn2nc3n(c2=O)CCCC3)CC1c1ccc(F)cc1` (stereo not given), the pA2 in assay [4] and in assay [2] was 6.8 throughout. The results for the inhibition in assay [1] and in assay [3] were 15% and 90%, respectively.

Consider `O=C(c1ccc(F)cc1)C1CCN(CCn2nc3n(c2=O)CCCC3)CC1`, for which the pA2 in assay [4] is reported as 7.4; in assay [2], less than 6. In addition, the results for the inhibition in assay [1] and in assay [3] were 32% and 91%, respectively.

In the case of `COc1ccc(C(=C2CCN(CCn3nc4n(c3=O)CCCC4)CC2)c2ccc(OC)cc2)cc1`, the values for the pA2 in assay [4] and in assay [6] were 6.8 and 7.2, respectively. Further, the inhibition in assay [3] was found to be 41%; in assay [7] it was 4%.

Turning to `O=C(c1ccc(F)cc1)C1(c2ccc(F)cc2)CCN(CCn2nc3n(c2=O)CCCC3)CC1`, the results for the pA2 in assay [4] and in assay [2] were 6 and less than 6, respectively. Moreover, the inhibition in assay [1] came to 6%; in assay [3], 11%.

For `O=C(c1ccc(F)cc1)C1CCN(CCn2nc3n(c2=O)CCOC3)CC1`, the figures for the pA2 in assay [4] and in assay [2] were 7.4 and 6.3, respectively. Besides, the inhibition was 36% in assay [1] and 62% in assay [3].

As to `O=c1n(CCN2CCC(=C(c3ccc(F)cc3)c3ccc(F)cc3)CC2)nc2n1CCOC2`, the pA2 is 7.2 in assay [4] and 6.6 in assay [2]. Also, the inhibition worked out at 10% in assay [1] and 60% in assay [3].

In the case of `N#CC(=C1CCN(CCn2nc3n(c2=O)CCCC3)CC1)c1ccc(F)cc1`, the pA2 in assay [4] was determined as 6.7; in assay [2], 6.3. Moreover, the inhibition in assay [1] stood at 2%; in assay [3], 32%.

In the case of `O=C(c1ccc(F)cc1)C1(O)CCN(CCn2c(=O)nc3n(c2=O)CCCC3)CC1`, the figures for the pA2 in assay [4] and in assay [2] were 6.7 and 7.2, respectively. Besides, the inhibition was determined as 20% in assay [1] and 83% in assay [3].

As for `O=c1n(CCN2CCC(=C(c3ccc(F)cc3)c3ccc(F)cc3)CC2)nc2n1CCCCC2`, the pA2 amounted to 8.5 in assay [4] and 7 in assay [6]. Also, the inhibition in assay [3] came to 90%; in assay [7], 3%.

Regarding `O=C(c1ccc(F)cc1)C1CCN(CCCn2nc3n(c2=O)CCCCC3)CC1`, the pA2 entry in assay [8] is reported as “Non-competitive antagonist”; in assay [5], “Non-competitive inhibition”.

On to `O=C(c1ccc(F)cc1)C1(O)CCN(CCCn2nc3n(c2=O)CCCCC3)CC1`, for which the pA2 in assay [4] is listed as 7.3; in assay [2] it was 7.6. For the same compound, the inhibition in assay [3] turned out to be 72%.

For the compound `O=C(c1ccc(F)cc1)C1CCN(CCn2c(=O)nc3n(c2=O)CCC3)CC1`, the pA2 is 7.3 in assay [4] and 7.1 in assay [2]. Besides, the inhibition in assay [1] is 23%; in assay [3] it was 67%.

`O=C(c1ccc(F)cc1)C1CCN(CCn2c(=O)nc3n(c2=O)CCCCC3)CC1`: the pA2 in assay [4] was found to be 7.8; in assay [2] it was 6.9. Further, the inhibition turned out to be 15% in assay [1] and 78% in assay [3].

Regarding `O=c1n(CCN2CCC(=C(c3ccccc3)c3ccccc3)CC2)nc2n1CCCCC2`, the pA2 in assay [4] is given as 7; in assay [2], less than 6. The values for the inhibition in assay [1] and in assay [3] were 3% and 42%, respectively.

With `O=C(c1ccc(F)cc1)C1CCN(CCn2c(=O)nc3ccccn3c2=O)CC1`, the pA2 in assay [4] is listed as 8.1; in assay [2], 7.5.

As for `O=c1n(CCN2CCC(=C(c3ccccc3)c3ccc(F)cc3)CC2)nc2n1CCCCC2`, the pA2 was found to be 7.3 in assay [4] and 6.4 in assay [2]. The inhibition amounted to 7% in assay [1] and 84% in assay [3].
